According to ChEMBL document CHEMBL4024781, “Comprehensive Synthesis of Amino Acid-Derived Thiazole Peptidomimetic Analogues to Understand the Enigmatic Drug/Substrate-Binding Site of P-Glycoprotein” (J Med Chem, 2018):

How the values were obtained:
P-gp (ABCB1) [1] = target: T1, P-gp (ABCB1) (Homo sapiens, UniProt P08183); experiment: Inhibition of human P-gp expressed in high five insect cell membrane vesicles by measuring the vanadate-sensitive ATPase activity of P-gp at 2.5 uM preincubated for 5 mins in the presence of sodium orthovanadate measured after 20 mins by colorimetric method
T1 sequence (P08183 whole entry): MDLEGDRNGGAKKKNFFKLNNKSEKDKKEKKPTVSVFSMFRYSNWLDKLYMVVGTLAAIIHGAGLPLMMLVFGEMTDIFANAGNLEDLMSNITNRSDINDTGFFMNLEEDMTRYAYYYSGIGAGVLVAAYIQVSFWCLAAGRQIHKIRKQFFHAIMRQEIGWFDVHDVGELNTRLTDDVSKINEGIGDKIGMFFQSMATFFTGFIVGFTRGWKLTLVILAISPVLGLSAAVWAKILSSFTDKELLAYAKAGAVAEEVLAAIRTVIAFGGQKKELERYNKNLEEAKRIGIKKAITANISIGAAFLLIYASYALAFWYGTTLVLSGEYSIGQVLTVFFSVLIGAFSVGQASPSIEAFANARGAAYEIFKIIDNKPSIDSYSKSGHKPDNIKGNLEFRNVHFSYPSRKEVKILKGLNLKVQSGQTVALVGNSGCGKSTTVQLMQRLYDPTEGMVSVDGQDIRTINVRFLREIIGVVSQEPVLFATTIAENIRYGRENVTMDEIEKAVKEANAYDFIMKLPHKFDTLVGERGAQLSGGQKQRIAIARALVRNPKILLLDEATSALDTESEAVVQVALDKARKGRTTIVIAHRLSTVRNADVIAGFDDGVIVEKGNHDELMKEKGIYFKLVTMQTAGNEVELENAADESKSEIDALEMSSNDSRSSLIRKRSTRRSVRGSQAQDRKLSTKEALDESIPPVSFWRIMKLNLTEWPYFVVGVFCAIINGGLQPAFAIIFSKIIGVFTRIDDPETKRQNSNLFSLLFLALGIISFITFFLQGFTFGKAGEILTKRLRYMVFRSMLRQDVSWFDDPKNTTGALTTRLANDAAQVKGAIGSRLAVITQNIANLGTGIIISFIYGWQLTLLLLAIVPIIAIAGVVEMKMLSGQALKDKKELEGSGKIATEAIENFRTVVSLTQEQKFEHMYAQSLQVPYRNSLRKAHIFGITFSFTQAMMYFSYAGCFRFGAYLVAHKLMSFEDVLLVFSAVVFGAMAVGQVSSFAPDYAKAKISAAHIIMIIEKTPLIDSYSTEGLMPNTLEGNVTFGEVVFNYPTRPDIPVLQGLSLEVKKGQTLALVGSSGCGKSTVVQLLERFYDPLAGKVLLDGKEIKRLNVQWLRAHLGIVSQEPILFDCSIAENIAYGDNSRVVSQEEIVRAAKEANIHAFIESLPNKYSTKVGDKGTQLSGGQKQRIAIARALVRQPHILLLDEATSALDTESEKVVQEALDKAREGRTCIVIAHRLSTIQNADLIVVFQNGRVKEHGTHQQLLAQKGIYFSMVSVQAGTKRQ

P-gp (ABCB1) [2] = target: T1, P-gp (ABCB1); experiment: Inhibition of human P-gp expressed in high five insect cell membrane vesicles by measuring the vanadate-sensitive ATPase activity of P-gp at 0.5 uM preincubated for 5 mins in the presence of sodium orthovanadate measured after 20 mins by colorimetric method
P-gp (ABCB1) [3] = target: T1, P-gp (ABCB1); experiment: Activation of human P-gp expressed in high five insect cell membrane vesicles by measuring the vanadate-sensitive ATPase activity of P-gp at 0.5 uM preincubated for 5 mins in the presence of sodium orthovanadate measured after 20 mins by colorimetric method; conditions: read-out: Activity
Cytochrome P450 3A4 [4] = target: T2, Cytochrome P450 3A4 (Homo sapiens, UniProt P08684); experiment: Inhibition of CYP3A4 (unknown origin); assay type: ADME
T2 sequence (P08684 whole entry): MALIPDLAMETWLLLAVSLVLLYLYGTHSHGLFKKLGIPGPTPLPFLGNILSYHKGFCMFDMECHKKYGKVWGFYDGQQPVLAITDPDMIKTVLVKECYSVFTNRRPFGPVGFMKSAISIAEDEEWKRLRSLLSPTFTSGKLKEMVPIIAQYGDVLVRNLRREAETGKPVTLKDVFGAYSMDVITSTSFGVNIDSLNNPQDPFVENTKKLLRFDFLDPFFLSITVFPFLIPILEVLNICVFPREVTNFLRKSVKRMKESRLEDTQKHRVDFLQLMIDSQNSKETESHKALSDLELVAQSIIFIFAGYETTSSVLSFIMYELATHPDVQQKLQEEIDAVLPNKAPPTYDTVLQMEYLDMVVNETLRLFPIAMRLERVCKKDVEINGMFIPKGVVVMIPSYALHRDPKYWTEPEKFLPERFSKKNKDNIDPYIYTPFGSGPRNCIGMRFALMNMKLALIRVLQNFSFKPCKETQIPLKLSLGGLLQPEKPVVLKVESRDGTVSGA

[5] = target: T3, ATP-dependent translocase ABCB1 (Homo sapiens, UniProt P08183); experiment: Inhibition of human P-gp transfected in HEK293 cells assessed as potentiation of paclitaxel-induced cytotoxicity by measuring fold reduction in paclitaxel IC50 at 10 uM pre-incubated for 1 hr before paclitaxel addition and measured after 72 hrs by MTT assay; assay type: cell-based; conditions: hek293, 72 h
T3 sequence (P08183 whole entry): as the sequence (P08183 whole entry) above
Method in brief: (§1)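 HEK293 cells stably transfected with ABCB1 or empty pcDNA3.1 vector, kept in G418. Seeded at 5000/well and grown 24 h, then given modulator at 10 μM for 1 h before serially diluted paclitaxel (up to 10 μM). MTT read at 570 nm after 72 h. Paclitaxel IC50 from four experiments in triplicate. Fold resistance = IC50 with modulator ÷ IC50 of paclitaxel alone in vector-control cells.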

HEK293 = experiment: Potentiation of paclitaxel-induced cytotoxicity against parental HEK293-pcDNA 3.1 transfected cells assessed as fold reduction in paclitaxel IC50 at 10 uM pre-incubated for 1 hr before paclitaxel addition and measured after 72 hrs by MTT assay; assay type: functional, Homo sapiens; method in brief: as §1
P-gp (ABCB1) [6] = target: T1, P-gp (ABCB1); experiment: Activation of human P-gp expressed in high five insect cell membrane vesicles by measuring the vanadate-sensitive ATPase activity of P-gp at 0.05 uM preincubated for 5 mins in the presence of sodium orthovanadate measured after 20 mins by colorimetric method; conditions: read-out: Activity
[7] = Cytotoxicity in parental HEK293-pcDNA 3.1 transfected cells assessed as cell survival at 10 uM after 72 hrs by MTT assay; assay type: cell-based; conditions: human, parental HEK293 cells transfected with pcDNA 3.1
Method in brief: (§2)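 HEK293 cells stably transfected with empty pcDNA3.1 vector or ABCB1 vector, kept in DMEM with 10% FBS, 1% penicillin/streptomycin, and 2 mg/mL G418 at 37°C in 5% CO2. Cells were seeded at 5000/well, and after 24 h treated with test compound alone, diluted from 10 mM DMSO stocks into medium. After 72 h, viability was read by MTT (4 mg/mL, 4 h), with formazan dissolved in DMSO and absorbance read at 570 nm.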

[8] = Cytotoxicity in P-gp tranfected HEK293 cells assessed as cell survival at 10 uM after 72 hrs by MTT assay; assay type: ADME, cell-based; conditions: human, P-gp transfected HEK293 cells; method in brief: as §2
P-gp (ABCB1) [9] = target: T1, P-gp (ABCB1); experiment: Activation of human P-gp expressed in high five insect cell membrane vesicles by measuring the vanadate-sensitive ATPase activity of P-gp at 2.5 uM preincubated for 5 mins in the presence of sodium orthovanadate measured after 20 mins by colorimetric method; conditions: read-out: Activity
[10] = target: T3, ATP-dependent translocase ABCB1; experiment: Displacement of [125I]-IAAP from human P-gp expressed in high five insect cell membrane vesicles preincubated for 10 mins followed by photocrosslinking for 10 mins by exposing under UV light for 10 mins by SDS-PAGE based method; conditions: for inhibition (INH): human, 10 min
Method in brief: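 Membrane vesicles from P-gp-expressing High Five insect cells (65–75 μg protein/100 μL) incubated with compound (0–5 or 0–10 μM) in 50 mM MES-Tris pH 6.8, 150 mM NaCl, 37 °C, 10 min; moved to 4 °C, 4–5 nM [125I]-IAAP added under subdued light; 366 nm UV 10 min; P-gp band incorporation quantified after SDS-PAGE, DMSO-only as 100%.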

CYP3A4 [11] = target: T4, CYP3A4 (Homo sapiens, UniProt P08684); experiment: Inhibition of CYP3A4 (unknown origin) at 50 uM by fluorescence based-vivid CYP450 green screening kit based assay; assay type: ADME
T4 sequence (P08684 whole entry): as the sequence (P08684 whole entry) above

CYP3A4 [12] = target: T4, CYP3A4; experiment: (§3) Inhibition of CYP3A4 (unknown origin) at 25 uM by fluorescence based-vivid CYP450 green screening kit based assay; assay type: ADME
P-gp (ABCB1) [13] = target: T1, P-gp (ABCB1); experiment: Displacement of [125I]-IAAP from human P-gp expressed in high five insect cell membrane vesicles at >5 uM preincubated for 10 mins followed by photocrosslinking for 10 mins by exposing under UV light for 10 mins by SDS-PAGE based method; conditions: probe [125I]-IAAP, read-out: Imax
Method in brief: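 Membrane vesicles (65–75 μg protein/100 μL) incubated with compound (0–5 or 0–10 μM) in 50 mM MES-Tris pH 6.8, 150 mM NaCl, 37 °C 10 min, then moved to 4 °C. 4–5 nM [125I]-IAAP (2200 Ci/mmol) added under subdued light, cross-linked at 366 nm UV 10 min. P-gp band incorporation quantified after SDS-PAGE, DMSO-only sample = 100%.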

P-gp (ABCB1) [14] = target: T1, P-gp (ABCB1); experiment: Inhibition of human P-gp expressed in high five insect cell membrane vesicles by measuring the vanadate-sensitive ATPase activity of P-gp at 0.05 uM preincubated for 5 mins in the presence of sodium orthovanadate measured after 20 mins by colorimetric method
Cytochrome P450 3A4 [15] = target: T2, Cytochrome P450 3A4; experiment: as §3; assay type: ADME; conditions: 25 µM

Compound: COc1cc(C(=O)NC(Cc2ccc(O)cc2)c2nc(C(=O)NC3CCC(F)(F)CC3)cs2)cc(OC)c1OC (configuration not stated)
- inhibition at 20 min, 2.5 µM (P-gp (ABCB1) [1]): 23%
- inhibition at 20 min, 0.5 µM (P-gp (ABCB1) [2]): 22.4%

Compound: CC(C)[C@H](NC(=O)C1CCC(F)(F)CC1)c1nc(C(=O)NC2CCC(F)(F)CC2)cs1
- activity at 20 min, 0.5 µM (P-gp (ABCB1) [3]): ≤ 10%
- inhibition at 20 min, 2.5 µM (P-gp (ABCB1) [1]): 16.4%

Compound: COc1cc(C(=O)N[C@H](c2nc(C(=S)NC3CCC(F)(F)CC3)cs2)C(C)C)cc(OC)c1OC
- inhibition at 20 min, 2.5 µM (P-gp (ABCB1) [1]): 25.9%
- inhibition at 20 min, 0.5 µM (P-gp (ABCB1) [2]): 37.4%

Compound: COc1cc(C(=O)N[C@H](c2nc(C(=O)Nc3ccccc3C(=O)c3ccccc3)cs2)C(C)C)cc(OC)c1OC
- activity at 20 min, 0.5 µM (P-gp (ABCB1) [3]): 83%
- IC50 (Cytochrome P450 3A4 [4]): 8230 nM
- fold change (FC) [5]: 0.6
- fold change (FC) (HEK293): 1
- activity at 20 min, 0.05 µM (P-gp (ABCB1) [6]): 54%
- viability at 72 h, 10 µM [7]: > 80%
- viability at 72 h, 10 µM [8]: > 80%
- activity at 20 min, 2.5 µM (P-gp (ABCB1) [9]): 88%

Compound: COc1cc(C(=O)N[C@H](c2nc(C(=O)NC3CCC(F)(F)CC3)cs2)C(C)C)cc(OC)c1OC
- IC50 [10]: 100 nM
- inhibition (INH) [10]: Dose-dependent effect
- fold change (FC) [5]: 0.6
- inhibition at 20 min, 2.5 µM (P-gp (ABCB1) [1]): 33.9%
- inhibition at 50 µM (CYP3A4 [11]): 28.7%
- fold change (FC) (HEK293): 0.6
- inhibition at 25 µM (CYP3A4 [12]): 9.32%
- viability at 72 h, 10 µM [7]: > 80%
- viability at 72 h, 10 µM [8]: > 80%
- inhibition at 20 min, 0.5 µM (P-gp (ABCB1) [2]): 30.7%
- Emax at 10 min (P-gp (ABCB1) [13]): 90%

Compound: COc1cc(C(=O)N[C@H](c2nc(C(=O)NC3CCCCC3)cs2)C(C)C)cc(OC)c1OC
- inhibition at 20 min, 0.05 µM (P-gp (ABCB1) [14]): 20%
- fold change (FC) [5]: 0.6
- inhibition at 50 µM (CYP3A4 [11]): 52%
- fold change (FC) (HEK293): 1
- inhibition at 25 µM (CYP3A4 [12]): 7.03%
- viability at 72 h, 10 µM [7]: > 80%
- viability at 72 h, 10 µM [8]: > 80%
- inhibition at 20 min, 0.5 µM (P-gp (ABCB1) [2]): 18%

Compound: CC(C)[C@H](NC(=O)c1cc(F)c(F)c(F)c1)c1nc(C(=O)NC2CCC(F)(F)CC2)cs1
- inhibition at 20 min, 2.5 µM (P-gp (ABCB1) [1]): 23.3%
- inhibition at 20 min, 0.5 µM (P-gp (ABCB1) [2]): 16.6%

Compound: COc1cc(C(=O)NC(Cc2ccccc2)c2nc(C(=O)NC3CCC(F)(F)CC3)cs2)cc(OC)c1OC (configuration not stated)
- IC50 [10]: 760 nM
- inhibition (INH) [10]: Dose-dependent effect
- fold change (FC) [5]: 1.7
- inhibition at 20 min, 2.5 µM (P-gp (ABCB1) [1]): 42.5%
- inhibition at 50 µM (CYP3A4 [11]): 32.9%
- fold change (FC) (HEK293): 0.5
- inhibition (INH) (Cytochrome P450 3A4 [15]): Not Active
- viability at 72 h, 10 µM [7]: > 80%
- viability at 72 h, 10 µM [8]: > 80%
- inhibition at 20 min, 0.5 µM (P-gp (ABCB1) [2]): 39.6%

Compound: CC(C)[C@H](NC(=O)c1cccc(N)c1)c1nc(C(=O)Nc2ccccc2C(=O)c2ccccc2)cs1
- activity at 20 min, 0.5 µM (P-gp (ABCB1) [3]): 308%
- fold change (FC) [5]: 17.9
- inhibition at 50 µM (CYP3A4 [11]): 83.3%
- fold change (FC) (HEK293): 0.5
- activity at 20 min, 0.05 µM (P-gp (ABCB1) [6]): 376%
- inhibition at 25 µM (CYP3A4 [12]): 43.6%
- viability at 72 h, 10 µM [7]: > 80%
- viability at 72 h, 10 µM [8]: > 80%

Compound: COc1cc(C(=O)N[C@H](c2nc(C(=O)N[C@@H]3CCCc4ccccc43)cs2)C(C)C)cc(OC)c1OC
- activity at 20 min, 0.5 µM (P-gp (ABCB1) [3]): 33.9%
- fold change (FC) [5]: 2.9
- fold change (FC) (HEK293): 1.4
- viability at 72 h, 10 µM [7]: > 80%
- viability at 72 h, 10 µM [8]: > 80%
- activity at 20 min, 2.5 µM (P-gp (ABCB1) [9]): 31.3%

Compound: COc1ccc(CCN(C)CCCC(C#N)(c2ccc(OC)c(OC)c2)C(C)C)cc1OC (configuration not stated)
- fold change (FC) (HEK293): 0.9
- viability at 72 h, 10 µM [7]: > 80%
- viability at 72 h, 10 µM [8]: > 80%
